# Data from ChEMBL document CHEMBL1131093, “ATP-Citrate lyase as a target for hypolipidemic intervention. 2. Synthesis and evaluation of (3R,5S)-omega-substituted-3-carboxy-3, 5-dihydroxyalkanoic acids and their gamma-lactone prodrugs as inhibitors of the enzyme in vitro and in vivo” (J Med Chem, 1998).
# pKi: −log10 of the molar value. Where “and” joins values, the source holds several entries; their conditions need not be identical. Identical values can stand only once.
# What was measured:
# [1] = test system: HepG2; assay: Inhibition of ATP levels in HepG2 cells was measured at 1 uM concentration.; format: functional, Homo sapiens; design: scale not given: the % may be the effect or the level left
# In short: (§1)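 Compounds were applied to HepG2 cells as their γ-lactone prodrugs. De novo cholesterol synthesis, fatty acid synthesis and cellular ATP levels were each expressed as % of control. Significance was marked at p < 0.001.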
# [2] = test system: HepG2; assay: Inhibition of ATP levels in HepG2 cells was measured at 10 uM concentration.; format: functional, Homo sapiens; design: scale not given: the % may be the effect or the level left; in short: as §1
# [3] = test system: HepG2; assay: Inhibition of ATP levels in HepG2 cells was measured at 3 uM concentration.; format: functional, Homo sapiens; design: scale not given: the % may be the effect or the level left; in short: as §1
# [4] = test system: HepG2; assay: Inhibition of cholesterol synthesis in HepG2 cells was measured at 10 uM concentration.; format: functional, Homo sapiens; design: scale not given: the % may be the effect or the level left; in short: as §1
# [5] = test system: HepG2; assay: Inhibition of cholesterol synthesis in HepG2 cells was measured at 3 uM concentration.; format: functional, Homo sapiens; design: scale not given: the % may be the effect or the level left; in short: as §1
# [6] = test system: HepG2; assay: Inhibition of fatty acid synthesis in HepG2 cells was measured at 3 uM concentration.; format: functional, Homo sapiens; design: scale not given: the % may be the effect or the level left; in short: as §1
# [7] = test system: HepG2; assay: Inhibition of fatty acid synthesis in HepG2 cells was measured at 10 uM concentration.; format: functional, Homo sapiens; design: scale not given: the % may be the effect or the level left; in short: as §1
# [8] = target: T1, ATP-citrate synthase (Rattus norvegicus, UniProt P16638); assay: Inhibitory activity was tested against rat ATP-Citrate Lyase (ACL) enzyme
# T1 sequence (P16638 whole entry): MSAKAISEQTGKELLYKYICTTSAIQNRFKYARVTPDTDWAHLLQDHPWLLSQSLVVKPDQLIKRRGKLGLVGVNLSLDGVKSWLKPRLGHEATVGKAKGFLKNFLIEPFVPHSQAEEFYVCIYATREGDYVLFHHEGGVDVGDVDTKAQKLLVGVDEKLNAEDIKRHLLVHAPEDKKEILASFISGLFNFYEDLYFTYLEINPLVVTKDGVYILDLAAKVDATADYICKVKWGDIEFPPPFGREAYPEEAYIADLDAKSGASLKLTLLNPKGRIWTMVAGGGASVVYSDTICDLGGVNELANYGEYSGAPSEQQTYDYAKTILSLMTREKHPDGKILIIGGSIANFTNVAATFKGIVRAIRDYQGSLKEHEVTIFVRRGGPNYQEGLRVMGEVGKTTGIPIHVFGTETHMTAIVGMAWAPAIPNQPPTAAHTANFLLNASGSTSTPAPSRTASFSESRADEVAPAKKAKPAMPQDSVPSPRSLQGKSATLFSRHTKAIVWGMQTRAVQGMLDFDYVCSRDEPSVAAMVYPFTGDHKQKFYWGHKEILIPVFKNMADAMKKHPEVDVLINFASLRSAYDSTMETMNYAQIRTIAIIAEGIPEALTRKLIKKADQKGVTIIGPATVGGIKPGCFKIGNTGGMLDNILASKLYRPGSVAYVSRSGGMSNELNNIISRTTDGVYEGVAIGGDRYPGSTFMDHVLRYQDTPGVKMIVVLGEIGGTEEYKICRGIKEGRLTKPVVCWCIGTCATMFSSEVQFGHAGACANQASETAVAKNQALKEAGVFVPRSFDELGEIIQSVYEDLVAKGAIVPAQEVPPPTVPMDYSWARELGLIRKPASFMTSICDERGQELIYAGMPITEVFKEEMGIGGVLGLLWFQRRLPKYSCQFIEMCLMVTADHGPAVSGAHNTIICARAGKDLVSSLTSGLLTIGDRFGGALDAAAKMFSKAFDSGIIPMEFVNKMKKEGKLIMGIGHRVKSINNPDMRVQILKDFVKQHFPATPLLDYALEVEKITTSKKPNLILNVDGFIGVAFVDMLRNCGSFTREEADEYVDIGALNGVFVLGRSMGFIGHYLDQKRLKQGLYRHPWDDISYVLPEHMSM
# [9] = target: T2, ATP-citrate synthase (Homo sapiens, UniProt P53396); assay: Inhibitory activity was tested against human recombinant ATP-Citrate Lyase (ACL) enzyme
# T2 sequence (P53396 whole entry): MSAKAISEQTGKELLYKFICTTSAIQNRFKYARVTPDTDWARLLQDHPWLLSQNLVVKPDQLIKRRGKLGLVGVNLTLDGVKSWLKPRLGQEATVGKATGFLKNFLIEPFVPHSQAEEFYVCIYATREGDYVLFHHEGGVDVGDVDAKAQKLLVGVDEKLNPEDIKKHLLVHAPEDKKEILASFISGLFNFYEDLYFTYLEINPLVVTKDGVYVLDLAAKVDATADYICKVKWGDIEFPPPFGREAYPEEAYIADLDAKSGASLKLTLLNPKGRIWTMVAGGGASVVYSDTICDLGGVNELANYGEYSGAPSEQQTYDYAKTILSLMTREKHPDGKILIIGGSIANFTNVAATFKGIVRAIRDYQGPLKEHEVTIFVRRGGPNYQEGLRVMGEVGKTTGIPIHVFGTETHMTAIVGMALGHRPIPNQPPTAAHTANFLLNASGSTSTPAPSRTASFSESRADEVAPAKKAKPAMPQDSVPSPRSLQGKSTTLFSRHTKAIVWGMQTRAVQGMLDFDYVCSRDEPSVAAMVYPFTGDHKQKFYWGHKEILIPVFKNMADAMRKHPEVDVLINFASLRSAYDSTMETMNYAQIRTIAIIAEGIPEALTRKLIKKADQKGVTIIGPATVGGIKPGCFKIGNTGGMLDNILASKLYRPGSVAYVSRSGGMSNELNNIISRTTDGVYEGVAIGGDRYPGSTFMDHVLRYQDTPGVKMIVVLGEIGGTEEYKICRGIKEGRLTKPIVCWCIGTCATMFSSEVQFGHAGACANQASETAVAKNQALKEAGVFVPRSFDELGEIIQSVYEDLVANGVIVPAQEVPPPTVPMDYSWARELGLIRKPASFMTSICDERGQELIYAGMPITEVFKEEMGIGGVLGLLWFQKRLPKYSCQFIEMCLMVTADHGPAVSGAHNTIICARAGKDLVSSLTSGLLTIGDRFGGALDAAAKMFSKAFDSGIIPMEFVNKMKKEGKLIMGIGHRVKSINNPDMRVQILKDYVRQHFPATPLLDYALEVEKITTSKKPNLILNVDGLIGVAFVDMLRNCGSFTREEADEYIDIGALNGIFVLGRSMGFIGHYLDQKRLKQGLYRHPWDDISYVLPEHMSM
# In short: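 Recombinant human ACL enzyme. Compounds purified as γ-lactones were hydrolysed back to the open hydroxy diacid with excess aqueous NaOH before being added to the assay buffer mix. Potency is reported as the reversible Ki for enzyme inhibition.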
# [10] = test system: HepG2; assay: Inhibition of ATP levels in HepG2 cells was measured at 100 uM concentration.; format: functional, Homo sapiens; design: scale not given: the % may be the effect or the level left; in short: as §1
# [11] = test system: HepG2; assay: Inhibition of cholesterol synthesis in HepG2 cells was measured at 100 uM concentration.; format: functional, Homo sapiens; design: scale not given: the % may be the effect or the level left; in short: as §1
# [12] = test system: HepG2; assay: Inhibition of fatty acid synthesis in HepG2 cells was measured at 5 uM concentration.; format: functional, Homo sapiens; design: scale not given: the % may be the effect or the level left; in short: as §1
# [13] = test system: HepG2; assay: Inhibition of ATP levels in HepG2 cells was measured at 15 uM concentration.; format: functional, Homo sapiens; design: scale not given: the % may be the effect or the level left; in short: as §1
# [14] = test system: HepG2; assay: Inhibition of cholesterol synthesis in HepG2 cells was measured at 30 uM concentration.; format: functional, Homo sapiens; design: scale not given: the % may be the effect or the level left; in short: as §1
# [15] = test system: HepG2; assay: (§2) Inhibition of fatty acid synthesis in HepG2 cells was measured at 15 uM concentration.; format: functional, Homo sapiens; design: scale not given: the % may be the effect or the level left; in short: as §1
# [16] = test system: HepG2; assay: Inhibition of ATP levels in HepG2 cells was measured at 30 uM concentration.; format: functional, Homo sapiens; design: scale not given: the % may be the effect or the level left; in short: as §1
# [17] = test system: HepG2; assay: Inhibition of cholesterol synthesis in HepG2 cells was measured at 15 uM concentration.; format: functional, Homo sapiens; design: scale not given: the % may be the effect or the level left; in short: as §1
# [18] = test system: HepG2; assay: Inhibition of cholesterol synthesis in HepG2 cells was measured at 5 uM concentration.; format: functional, Homo sapiens; design: scale not given: the % may be the effect or the level left; in short: as §1
# [19] = test system: HepG2; assay: as §2; format: functional, Homo sapiens; design: scale not given: the % may be the effect or the level left; in short: as §1; remark: listed apart in the source
# [20] = test system: HepG2; assay: Inhibition of fatty acid synthesis in HepG2 cells was measured at 30 uM concentration.; format: functional, Homo sapiens; design: scale not given: the % may be the effect or the level left; in short: as §1
compound,measurement,setting,value
O=C(O)[C@H](O)[C@@]1(O)C[C@@H](CCCCCCc2ccc(Cl)cc2Cl)OC1=O,Control,[1],103%
same,Control,[2],106%
same,Control,[3],100%
same,Control,[4],86%
same,Control,[5],69%
same,Control,[6],74%
same,Control,[7],76%
O=C(O)C[C@@](O)(C[C@H](O)CCCCCCc1ccc(Cl)cc1Cl)C(=O)O (stereo in doubt; 45),pKi,[8],6.00
same,pKi,[9],6.00
same,Control,[10],104%
same,Control,[11],84%
O=C(O)C[C@@]1(O)C[C@@H](CCCCCCc2ccc(Cl)cc2Cl)OC1=O (stereo in doubt; (+)-77),Control,[12],113%
same,Control,[13],100%
same,Control,[14],11%
same,Control,[15],69%
same,Control,[16],99%
same,Control,[17],52% and 41%
same,Control,[18],95%
same,Control,[19],81%
same,Control,[20],25%
